Measured values taken from publication PMC8504818 (Clinical and Translational Science, 2021).
“Also recorded” adds a separate entry of the source. Read-outs that look alike come from different tables or passages of the source. Marks after values point to notes of the source that are not given here. Values belong to the molecule of their own block, whether it stands above or below them.

Tests used:
[1] = Study 2; type: in vivo, human; details: for Accumulation ratio: week 3 / week 1, plasma islatravir AUC0–168 h / Accumulation ratio: week 3 / week 1, plasma islatravir Cmax: LS mean difference (90% CI); for AUC(0-t): Plasma islatravir AUC0–168 h; for AUC(0-t) / Cmax: LS mean (95% CI); for Cmax: Plasma islatravir Cmax
Summary of the method: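 Capsules of 10, 30 or 100 mg were given once weekly for 3 weeks, fasted (6 active, 2 placebo per panel). Plasma was sampled predose to ~168 h after dosing and measured by reversed-phase LC-MS/MS after protein precipitation (LLOQ 1.00 ng/ml). […] Week 3/week 1 ratios are back-transformed with 90% CI.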

[2] = Study 2 safety and tolerability; type: in vivo, human
Summary of the method: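 Double-blind, randomized, serial-panel multiple-dose design: 3 panels of 8 (6 active, 2 placebo) took capsules once weekly for 3 weeks, at least 10 days between panels. Assessments were vital signs, 12-lead ECGs, and hematology and blood chemistry at prespecified times. Adverse events were monitored from consent through 21 days after the last dose. Placebo data were pooled. Participants were adults 18–60 y, BMI ≤32 kg/m2, without HIV.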

[3] = Study 1; type: in vivo, human
Summary of the method: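 Fasted single oral-suspension doses, with 30 mg also given after a high-fat breakfast (55.6 g fat, 55 g carbohydrate, 31.1 g protein), 6 active and 2 placebo per panel. Plasma was sampled predose to ~96 h and analysed by protein precipitation and reversed-phase LC-MS/MS (LLOQ 1.00 ng/ml; range 1.00–1000.00 ng/ml). Log-transformed values went into a mixed model (treatment fixed, subject random), giving a fed/fasted geometric mean ratio with 90% CI.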

[4] = test system: SIV; details: weekly oral islatravir; cited from earlier work
[5] = test system: SIV; details: once‐weekly oral islatravir; cited from earlier work
[6] = test system: HIV‐1; details: cited from earlier work
[7] = Study 1; type: in vivo, human; remark: listed apart in the source
Summary of the method: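 Double-blind, randomized, alternating-panel single-dose design: 3 panels of 8 (6 active, 2 placebo) received an oral suspension or the vehicle as placebo. Assessments were vital signs, 12-lead ECGs, and hematology and blood chemistry at prespecified times. Adverse events were recorded from consent through 21 days after treatment ended. Placebo recipients were pooled. Participants were adults 18–60 y, BMI ≤32 kg/m2, men or women of nonchildbearing potential.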

[8] = cited from earlier work
[9] = Study 1; type: in vivo, human; details: for Intracellular islatravir‐TP AUC0–168 h / Intracellular islatravir‐TP AUC0–∞ / Intracellular islatravir‐TP C168 h / Intracellular islatravir‐TP Cmax: PBMC, LS geometric mean (95% CI)
Summary of the method: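 PBMCs from healthy adults were collected up to ~336 h after single oral doses, fasted or after a high-fat meal (30 mg). Cells were lysed in methanol-containing solvent, protein-precipitated, and triphosphate was measured by ion-exchange LC-MS/MS (LLOQ 0.50 ng/ml; range 0.50–200.00 ng/ml). Concentrations were carryover-corrected when predose exceeded 5% of Cmax. Results are LS geometric means (95% CI) from a log-scale mixed model; fed/fasted ratios have 90% CI.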

[10] = type: in vivo, human; details: for Tmax: human, PBMCs, oral
Summary of the method: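 Healthy adults took weekly oral capsules (10, 30, 100 mg) for 3 weeks. PBMCs were collected up to ~336 h after the last dose and triphosphate was quantified by ion-exchange LC-MS/MS (LLOQ 0.50 ng/ml). Tmax is observed. […] LS means are given with 95% CI.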

[11] = human, plasma, oral, 100 mg, Study 2, 100 mg once weekly, Week 1
[12] = human, plasma, oral, 100 mg, Study 2, 100 mg once weekly, Week 3
[13] = up to 100 mg once weekly for 3 weeks
[14] = Study 2, 10 mg once weekly, Week 1, LS mean (95% CI)
[15] = Study 2, 10 mg once weekly, Week 3, LS mean (95% CI)
[16] = Study 2, 30 mg once weekly, Week 1, LS mean (95% CI)
[17] = Study 2, 30 mg once weekly, Week 3, LS mean (95% CI)
[18] = Study 2, 100 mg once weekly, Week 1, LS mean (95% CI)
[19] = Study 2, 100 mg once weekly, Week 3, LS mean (95% CI)

SMILES: C#C[C@]1(CO)O[C@@H](n2cnc3c(N)nc(F)nc32)C[C@@H]1O [islatravir, 4'‐Ethynyl‐2‐fluoro‐2'‐deoxyadenosine]
Accumulation ratio: week 3 / week 1, plasma islatravir AUC0–168 h ([1]; Study 2, 10 mg once weekly): 1.22 (1.08, 1.36) h*μmol/L
Accumulation ratio: week 3 / week 1, plasma islatravir Cmax ([1]; Study 2, 10 mg once weekly): 1.25 (0.82, 1.92) nmol/L
Accumulation ratio: week 3 / week 1, plasma islatravir AUC0–168 h ([1]; Study 2, 30 mg once weekly): 1.22 (1.09, 1.37) h*μmol/L
Accumulation ratio: week 3 / week 1, plasma islatravir Cmax ([1]; Study 2, 30 mg once weekly): 0.99 (0.64, 1.51) nmol/L
Accumulation ratio: week 3 / week 1, plasma islatravir AUC0–168 h ([1]; Study 2, 100 mg once weekly): 1.25 (1.11, 1.40) h*μmol/L
Accumulation ratio: week 3 / week 1, plasma islatravir Cmax ([1]; Study 2, 100 mg once weekly): 1.26 (0.82, 1.93) nmol/L
accumulation of islatravir in plasma ([1]; Study 2, once‐weekly dosing for 3 weeks): little to no accumulation; also recorded: minimal accumulation
concentration at 48 h ([1]; human, plasma, oral, 10 mg): < 1 ng/mL
concentration at 96 h ([1]; human, plasma, oral, 10 mg): < 1 ng/mL
half-life ([1]; human, plasma, oral, 10 mg): 0.687 days
half-life ([1]; human, plasma, oral, 30 mg): 3.09 days
half-life ([1]; human, plasma, oral, 100 mg): 3.63 days
AUC(0-t) [1, 11]: 9.62 µM·h
AUC(0-t) [1, 12]: 12 µM·h
Cmax [1, 11]: 1470 nM
Cmax [1, 12]: 1850 nM
changes in clinical laboratory values, vital signs, or ECG safety parameter values [2]: No clinically meaningful relationships
intensity of adverse events [2]: mild to moderate
total nonserious adverse events [2]: 12
serious adverse events [2, 13]: no serious adverse events
tolerability [2, 13]: generally well‐tolerated
decrease in plasma islatravir Cmax with a high‐fat meal ([3]; 30 mg fed vs fasted): 49%
increase in plasma islatravir AUC0–∞ with a high‐fat meal ([3]; 30 mg fed vs fasted): 10%
food effect on pharmacokinetics ([3]; 30 mg with a high‐fat meal): no meaningful food effect
Tmax ([3]; human, plasma, po, median time to maximum plasma concentration (Tmax), fasted state, single oral doses): 30 min
protection from infection [4]: protected
duration of declines in SIV RNA [5]: at least 7 days
tolerability ([6]; phase 1b single dose): generally well‐tolerated
suppression of HIV‐1 RNA ([6]; single oral doses as low as 0.5 mg, day 7): greater than 1.0 log
adverse events considered related to islatravir [7]: none
changes in clinical laboratory values, vital signs, or ECG safety parameter values [7]: No clinically meaningful relationships
intensity of adverse events [7]: mild to moderate
total nonserious adverse events [7]: 30
serious adverse events ([7]; single doses up to 400 mg): no serious adverse events
tolerability ([7]; single oral doses up to 400 mg): generally well‐tolerated
time of peak plasma concentrations postdose ([8]; rhesus macaque, enteral administration): ~ 90 min

posterior probability that the true mean intracellular islatravir‐TP C168 h is greater than 0.53 pmol/10^6 cells ([9]; doses of 15 mg and above): greater than 99%
Intracellular islatravir‐TP AUC0–168 h ([9]; single oral 5 mg fasted): 91.6 (73.5–114) h*pmol/10^6cells
Intracellular islatravir‐TP AUC0–∞ ([9]; single oral 5 mg fasted): 162 (120–217) h*pmol/10^6cells
Intracellular islatravir‐TP C168 h ([9]; single oral 5 mg fasted): 0.29 (0.19–0.45) pmol/10^6 cells
Intracellular islatravir‐TP Cmax ([9]; single oral 5 mg fasted): 1.06 (0.83–1.37) pmol/10^6cells
Intracellular islatravir‐TP AUC0–168 h ([9]; single oral 15 mg fasted): 341 (274–425) h*pmol/10^6cells
Intracellular islatravir‐TP AUC0–∞ ([9]; single oral 15 mg fasted): 670 (499–900) h*pmol/10^6cells
Intracellular islatravir‐TP C168 h ([9]; single oral 15 mg fasted): 1.24 (0.80–1.92) pmol/10^6 cells
Intracellular islatravir‐TP Cmax ([9]; single oral 15 mg fasted): 3.65 (2.85–4.69) pmol/10^6cells
Intracellular islatravir‐TP AUC0–168 h ([9]; single oral 30 mg fasted): 871 (700–1080) h*pmol/10^6cells
Intracellular islatravir‐TP AUC0–∞ ([9]; single oral 30 mg fasted): 1420 (1060–1900) h*pmol/10^6cells
Intracellular islatravir‐TP C168 h ([9]; single oral 30 mg fasted): 2.76 (1.78–4.29) pmol/10^6 cells
Intracellular islatravir‐TP Cmax ([9]; single oral 30 mg fasted): 8.21 (6.39–10.50) pmol/10^6cells
Intracellular islatravir‐TP Cmax ([9]; single oral 30 mg fed): 7.85 (6.11–10.1) pmol/10^6cells
Intracellular islatravir‐TP AUC0–∞ ([9]; single oral 30 mg fed, N = 4): 1370 (975–1920) ^g h*pmol/10^6cells
Intracellular islatravir‐TP AUC0–168 h ([9]; single oral 30 mg fed, N = 5): 660 (520–838) ^f h*pmol/10^6cells
Intracellular islatravir‐TP C168 h ([9]; single oral 30 mg fed, N = 5): 2.71 (1.67–4.40) ^f pmol/10^6 cells
Intracellular islatravir‐TP AUC0–168 h ([9]; single oral 100 mg fasted): 1260 (1010–1560) h*pmol/10^6cells
Intracellular islatravir‐TP AUC0–∞ ([9]; single oral 100 mg fasted): 2480 (1850–3330) h*pmol/10^6cells
Intracellular islatravir‐TP C168 h ([9]; single oral 100 mg fasted): 4.79 (3.09–7.43) pmol/10^6 cells
Intracellular islatravir‐TP Cmax ([9]; single oral 100 mg fasted): 13.8 (10.7–17.7) pmol/10^6cells
Intracellular islatravir‐TP AUC0–168 h ([9]; single oral 200 mg fasted): 3100 (2490–3860) h*pmol/10^6cells
Intracellular islatravir‐TP AUC0–∞ ([9]; single oral 200 mg fasted): 5180 (3850–6960) h*pmol/10^6cells
Intracellular islatravir‐TP C168 h ([9]; single oral 200 mg fasted): 7.73 (4.98–12.0) pmol/10^6 cells
Intracellular islatravir‐TP Cmax ([9]; single oral 200 mg fasted): 38.4 (29.9–49.3) pmol/10^6cells
Intracellular islatravir‐TP AUC0–168 h ([9]; single oral 400 mg fasted): 5300 (4260–6580) h*pmol/10^6cells
Intracellular islatravir‐TP AUC0–∞ ([9]; single oral 400 mg fasted): 9320 (6950–12500) h*pmol/10^6cells
Intracellular islatravir‐TP C168 h ([9]; single oral 400 mg fasted): 18.3 (11.8–28.4) pmol/10^6 cells
Intracellular islatravir‐TP Cmax ([9]; single oral 400 mg fasted): 63.6 (49.6–81.6) pmol/10^6cells
Islatravir‐TP AUC0–168 h [10, 14]: 341 (256, 454) h*pmol/10^6 cells
Islatravir‐TP Cmax [10, 14]: 3.79 (2.68, 5.34) pmol/10^6 cells
Islatravir‐TP AUC0–168 h [10, 15]: 476 (357, 634) h*pmol/10^6 cells
Islatravir‐TP Cmax [10, 15]: 6.38 (4.52, 9.00) pmol/10^6 cells
Islatravir‐TP AUC0–168 h [10, 16]: 1160 (872, 1550) h*pmol/10^6 cells
Islatravir‐TP Cmax [10, 16]: 13.2 (9.34, 18.6) pmol/10^6 cells
Islatravir‐TP AUC0–168 h [10, 17]: 1570 (1180, 2100) h*pmol/10^6 cells
Islatravir‐TP Cmax [10, 17]: 19.6 (13.9, 27.7) pmol/10^6 cells
Islatravir‐TP AUC0–168 h [10, 18]: 3150 (2370, 4200) h*pmol/10^6 cells
Islatravir‐TP C168 [10, 18]: 13.5 (10.4, 17.6) pmol/10^6 cells
Islatravir‐TP Cmax [10, 18]: 31.3 (22.2, 44.2) pmol/10^6 cells
Islatravir‐TP AUC0–168 h [10, 19]: 4740 (3560, 6320) h*pmol/10^6 cells
Islatravir‐TP Cmax [10, 19]: 46.7 (33.1, 65.9) pmol/10^6 cells
islatravir‐TP C168 h versus pharmacokinetic target ([10]; Study 2, after the first weekly dose at all dose levels, posterior probability calculation): > 0.53 pmol/10^6 cells
accumulation of intracellular islatravir‐TP ([10]; Study 2, multiple weekly doses of 30 and 100 mg): modest degree of accumulation
accumulation of intracellular islatravir‐TP ([10]; Study 2, multiple weekly doses of 30 and 100 mg, listed as islatravir‐triphosphate): modest degree
accumulation of intracellular islatravir‐TP ([10]; Study 2, weekly administration): ~1.5 fold
Tmax ([10]; 10 mg): 48 h
Tmax ([10]; 30 mg): 9 h
Tmax ([10]; 100 mg): 18 h
SMILES: C#C[C@]1(COP(=O)(O)OP(=O)(O)OP(=O)(O)O)O[C@@H](n2cnc3c(N)nc(F)nc32)C[C@@H]1O [islatravir‐TP, 4'‐Ethynyl‐2‐fluoro‐2'‐deoxyadenosine triphosphate]
effect of food on islatravir‐TP AUC, Cmax, and C168 ([9]; 30 mg with a high‐fat meal): largely unchanged; also recorded: did not affect
intracellular persistence of islatravir‐TP ([8]; preclinically): > 72 h
